Measured values from ChEMBL document CHEMBL2040734, “Benzothiazoles: search for anticancer agents” (2012).

Columns and labels:
Format in all cases: functional
[1] = test system: SK-OV-3; experiment: Cytotoxicity against human SKOV3 cells assessed as cell growth at 0.01 uM after 48 hrs by sulforhodamine B assay; conditions: SK-OV-3, 48 h, read-out: Activity
[2] = test system: SF-295; experiment: Cytotoxicity against human SF295 cells assessed as cell growth at 0.1 uM after 48 hrs by sulforhodamine B assay; conditions: SF-295, 48 h, read-out: Activity
[3] = test system: OVCAR-8; experiment: Cytotoxicity against human OVCAR8 cells assessed as cell growth at 0.1 uM after 48 hrs by sulforhodamine B assay; conditions: OVCAR-8, 48 h, read-out: Activity
[4] = test system: NCI-H522; experiment: Cytotoxicity against human NCI-H522 cells assessed as cell growth at 100 uM after 48 hrs by sulforhodamine B assay; conditions: NCI-H522, 48 h, read-out: Activity
[5] = test system: COLO 205; experiment: Cytotoxicity against human COLO205 cells assessed as cell growth at 100 uM after 48 hrs by sulforhodamine B assay; conditions: COLO 205, 48 h, read-out: Activity
How it was run: (§1)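 NCI-60 five-dose screen. Cells were grown in RPMI 1640 with 5% FBS and 2 mM L-glutamine and preincubated 24 h. Compound (DMSO stock) was tested at 0.01, 0.1, 1, 10 and 100 µM for 48 h at 37 °C. Cells were fixed in situ with cold TCA (final 10%) and stained with 0.4% SRB. A515 was read, and percent growth was calculated against time-zero and control plates.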

[6] = test system: SF-539; experiment: Cytotoxicity against human SF539 cells assessed as cell growth at 100 uM after 48 hrs by sulforhodamine B assay; conditions: SF-539, 48 h, read-out: Activity
[7] = test system: SK-MEL-2; experiment: Cytotoxicity against human SK-MEL-2 cells assessed as cell growth at 100 uM after 48 hrs by sulforhodamine B assay; conditions: SK-MEL-2, 48 h, read-out: Activity
[8] = test system: 786-0; experiment: Cytotoxicity against human 786-0 cells assessed as cell growth at 100 uM after 48 hrs by sulforhodamine B assay; conditions: 786-0, 48 h, read-out: Activity; how it was run: as §1
[9] = test system: MCF7; experiment: Cytotoxicity against human MCF7 cells assessed as cell growth at 0.1 uM after 48 hrs by sulforhodamine B assay; conditions: MCF7, 48 h, read-out: Activity
[10] = test system: SR; experiment: Cytotoxicity against human SR cells assessed as cell growth at 1 uM after 48 hrs by sulforhodamine B assay; conditions: read-out: Activity
[11] = test system: SW-620; experiment: Cytotoxicity against human SW620 cells assessed as cell growth at 1 uM after 48 hrs by sulforhodamine B assay; conditions: SW-620, 48 h, read-out: Activity
[12] = test system: 786-0; experiment: Cytotoxicity against human 786-0 cells assessed as cell growth at 1 uM after 48 hrs by sulforhodamine B assay; conditions: 786-0, 48 h, read-out: Activity; how it was run: as §1
[13] = test system: SF-295; experiment: Cytotoxicity against human SF295 cells assessed as cell growth at 10 uM after 48 hrs by sulforhodamine B assay; conditions: SF-295, 48 h, read-out: Activity
[14] = test system: SK-MEL-5; experiment: Cytotoxicity against human SK-MEL-5 cells assessed as cell growth at 10 uM after 48 hrs by sulforhodamine B assay; conditions: SK-MEL-5, 48 h, read-out: Activity
[15] = test system: OVCAR-8; experiment: Cytotoxicity against human OVCAR8 cells assessed as cell growth at 10 uM after 48 hrs by sulforhodamine B assay; conditions: OVCAR-8, 48 h, read-out: Activity
[16] = test system: MDA-MB-468; experiment: Cytotoxicity against human MDA-MB-468 cells assessed as cell growth at 10 uM after 48 hrs by sulforhodamine B assay; conditions: MDA-MB-468, 48 h, read-out: Activity
[17] = test system: NCI-H322M; experiment: Cytotoxicity against human NCI-H322M cells assessed as cell growth at 10 '-5 M after 48 hrs by sulforhodamine B assay; conditions: read-out: Activity
[18] = test system: HCC 2998; experiment: Cytotoxicity against human HCC2998 cells assessed as cell growth at 10 '-5 M after 48 hrs by sulforhodamine B assay; conditions: HCC 2998, 48 h, read-out: Activity
How it was run: (§2)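 Primary one-dose screen across the NCI 60-line panel at 10 µM. Cells were grown in RPMI 1640 with 5% FBS and 2 mM L-glutamine and held 24 h before drug. Drug was diluted from a DMSO concentrate. Exposure was 48 h at 37 °C, 5% CO2. Cells were fixed with TCA and stained with SRB, with absorbance read at 515 nm. Percent growth was calculated against time-zero and untreated control.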

[19] = test system: SK-MEL-5; experiment: Cytotoxicity against human SK-MEL-5 cells assessed as cell growth at 10 '-5 M after 48 hrs by sulforhodamine B assay; conditions: SK-MEL-5, 48 h, read-out: Activity
[20] = test system: DU-145; experiment: Cytotoxicity against human DU145 cells assessed as cell growth at 10 '-5 M after 48 hrs by sulforhodamine B assay; conditions: DU-145, 48 h, read-out: Activity; how it was run: as §2
[21] = test system: MDA-MB-231; experiment: Cytotoxicity against human MDA-MB-231 cells assessed as cell growth at 10 '-5 M after 48 hrs by sulforhodamine B assay; conditions: MDA-MB-231, 48 h, read-out: Activity
[22] = test system: TK-10; experiment: Growth inhibition of human TK10 cells after 48 hrs by sulforhodamine B assay; conditions: TK-10, 48 h; for CC50: read-out: LC50 (the source's name)
How it was run: (§3)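 Adherent NCI-60 lines were grown in RPMI 1640 with 5% FBS and 2 mM L-glutamine, plated at 5000–40,000 cells/well and preincubated 24 h. They were then exposed to five concentrations (0.01–100 µM, from a DMSO stock) for 48 h at 37 °C, 5% CO2. Cells were fixed with cold TCA (10% final, 60 min, 4 °C) and stained with 0.4% SRB. Dye was solubilized in 10 mM Tris base and A515 read. GI50 was derived from time-zero, control and treated absorbances.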

[23] = test system: UO-31; experiment: Growth inhibition of human UO31 cells after 48 hrs by sulforhodamine B assay; conditions: UO-31, 48 h; for CC50: read-out: LC50 (the source's name); how it was run: as §3
[24] = test system: DU-145; experiment: Growth inhibition of human DU145 cells after 48 hrs by sulforhodamine B assay; conditions: DU-145, 48 h; for CC50: read-out: LC50 (the source's name); how it was run: as §3
[25] = test system: MCF7; experiment: Growth inhibition of human MCF7 cells after 48 hrs by sulforhodamine B assay; conditions: MCF7, 48 h; for CC50: read-out: LC50 (the source's name); how it was run: as §3
[26] = test system: T47D; experiment: Growth inhibition of human T47D cells after 48 hrs by sulforhodamine B assay; how it was run: as §3
[27] = test system: HOP-62; experiment: Cytotoxicity against human HOP62 cells assessed as cell growth at 0.01 uM after 48 hrs by sulforhodamine B assay; conditions: HOP-62, 48 h, read-out: Activity
How it was run: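 Five-dose NCI panel run at 0.01, 0.1, 1, 10 and 100 µM. Cells were in RPMI 1640 with 5% FBS and 2 mM L-glutamine, seeded at 5000–40,000 cells/well and pre-incubated 24 h. Drug was diluted from a DMSO stock into medium with 50 µg/ml gentamicin. Exposure was 48 h at 37 °C, 5% CO2. Cells were fixed with cold TCA and stained with 0.4% SRB, read at 515 nm. Percent growth came from time-zero, control and test absorbances.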

[28] = test system: NCI-H522; experiment: Cytotoxicity against human NCI-H522 cells assessed as cell growth at 0.01 uM after 48 hrs by sulforhodamine B assay; conditions: NCI-H522, 48 h, read-out: Activity
[29] = test system: SF-295; experiment: Cytotoxicity against human SF295 cells assessed as cell growth at 0.01 uM after 48 hrs by sulforhodamine B assay; conditions: SF-295, 48 h, read-out: Activity

Row | SMILES | growth at 0.01 µM [1] [%] | growth at 0.1 µM [2] [%] | growth at 0.1 µM [3] [%] | growth at 100 µM [4] [%] | growth at 100 µM [5] [%] | growth at 100 µM [6] [%] | growth at 100 µM [7] [%] | growth at 100 µM [8] [%] | growth at 0.1 µM [9] [%] | growth at 1 µM [10] [%] | growth at 1 µM [11] [%] | growth at 1 µM [12] [%] | growth at 10 µM [13] [%] | growth at 10 µM [14] [%] | growth at 10 µM [15] [%] | growth at 10 µM [16] [%] | growth at 10 µM [17] [%] | growth at 10 µM [18] [%] | growth at 10 µM [19] [%] | growth at 10 µM [20] [%] | further results
1 | Cc1ccc2nc(Nc3c(C)cccc3C)sc2c1 | 101 | 88 | 105 | 34 | 64 | 48 | 53 | 60 | 92 | 19 | 49 | 81 | 15 | 33 | 67 | 9 | 71 | 54.1 | 26.8 | 62.1 | growth at 10 µM [21]: 47%; GI50 [22]: > 100 µM; TGI [22]: > 100 µM; CC50 [22]: > 100 µM; TGI [23]: > 100 µM; CC50 [23]: > 100 µM; GI50 [24]: > 100 µM; TGI [24]: > 100 µM; CC50 [24]: > 100 µM; GI50 [25]: 1.2 µM; TGI [25]: > 100 µM; CC50 [25]: > 100 µM; GI50 [26]: 54.8 µM; LC50 (concentration giving 50% net cell kill) [26]: > 100 µM; TGI [26]: > 100 µM; growth at 0.01 µM [27]: 109%; growth at 0.01 µM [28]: 85%; growth at 0.01 µM [29]: 91%
2 | Clc1cccc(Cl)c1Nc1nc2cccc(Cl)c2s1 | 101 | 82 | 101 | -49 | -52 | -57 | -44 | -90 | 87 | 51 | 69 | 52 | -87 | -95 | -71 | -73 | 9.8 | -26.1 | -71.3 | -7.04 | growth at 10 µM [21]: -66.8%; GI50 [22]: 1.16 µM; TGI [22]: 2.57 µM; CC50 [22]: 5.67 µM; GI50 [23]: 0.161 µM; TGI [23]: 1.67 µM; CC50 [23]: 4.44 µM; GI50 [24]: 1.41 µM; TGI [24]: 2.75 µM; CC50 [24]: 5.39 µM; GI50 [25]: 0.811 µM; TGI [25]: 2.24 µM; CC50 [25]: 5.37 µM; GI50 [26]: 0.841 µM; LC50 (concentration giving 50% net cell kill) [26]: 5.08 µM; TGI [26]: 2.18 µM; growth at 0.01 µM [27]: 104%; growth at 0.01 µM [28]: 88%; growth at 0.01 µM [29]: 93%
